Activity calls are given as the source filed them. No rule for the calls is given here. Peptide text beside a SMILES is read from it. * marks the point of attachment. NH(4-amidinobenzyl) = N=C(N)c1ccc(CN*)cc1
How the values were obtained:
[1] = biological target: T1, Proprotein convertase subtilisin/kexin type 6 (Homo sapiens, UniProt P29122); assay: Inhibition of recombinant human PACE4 expressed in drosophila S2 cells using pyrGlu-Arg-Thr-Lys-Arg-7-amido-4-methylcoumarin as substrate after 60 mins by spectrofluorometry method; format: cell-based
T1 sequence (P29122 whole entry): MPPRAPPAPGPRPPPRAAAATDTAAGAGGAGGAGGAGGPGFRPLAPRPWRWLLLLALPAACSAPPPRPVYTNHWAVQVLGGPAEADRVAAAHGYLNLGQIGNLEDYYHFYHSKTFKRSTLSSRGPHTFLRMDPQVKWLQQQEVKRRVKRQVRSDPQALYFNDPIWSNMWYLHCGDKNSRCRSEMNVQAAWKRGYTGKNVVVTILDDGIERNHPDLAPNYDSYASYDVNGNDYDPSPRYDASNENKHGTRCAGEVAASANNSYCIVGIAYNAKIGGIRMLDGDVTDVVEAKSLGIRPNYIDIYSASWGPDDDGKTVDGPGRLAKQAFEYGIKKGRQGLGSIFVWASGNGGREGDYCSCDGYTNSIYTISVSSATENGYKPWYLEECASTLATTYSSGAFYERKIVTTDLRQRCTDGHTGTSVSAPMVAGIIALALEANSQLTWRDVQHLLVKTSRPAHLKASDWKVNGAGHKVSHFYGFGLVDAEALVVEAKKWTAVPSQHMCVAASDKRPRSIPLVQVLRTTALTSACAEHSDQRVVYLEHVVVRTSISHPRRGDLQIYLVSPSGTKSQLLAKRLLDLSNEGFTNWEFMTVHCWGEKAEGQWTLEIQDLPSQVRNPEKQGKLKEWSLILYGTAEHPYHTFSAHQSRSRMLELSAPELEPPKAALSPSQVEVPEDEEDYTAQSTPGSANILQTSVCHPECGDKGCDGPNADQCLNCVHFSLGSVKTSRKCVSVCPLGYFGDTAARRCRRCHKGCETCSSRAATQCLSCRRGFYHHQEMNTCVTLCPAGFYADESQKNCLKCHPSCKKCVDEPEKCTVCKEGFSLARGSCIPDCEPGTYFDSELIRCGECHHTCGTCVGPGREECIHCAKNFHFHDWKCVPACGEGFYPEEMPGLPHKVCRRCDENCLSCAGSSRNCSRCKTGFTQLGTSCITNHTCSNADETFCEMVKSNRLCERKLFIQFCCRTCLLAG
Outline: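 Human recombinant purified PACE4 at 2 units/100 µL (20.18 nM), in 20 mM BisTris pH 6.5, 1 mM CaCl2, 1.8 mg/mL BSA. Substrate 100 µM, KM 4.035 µM. Inhibitor 1 nM to 10 µM; 60 min at 37°C. Fluorescence ex 370 / em 460 nm. Ki by Morrison tight-binding equation; three independent experiments, mean ± SD.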

[2] = biological target: Furin (Homo sapiens, UniProt P09958); assay: Inhibition of recombinant human furin expressed in drosophila S2 cells using pyrGlu-Arg-Thr-Lys-Arg-7-amido-4-methylcoumarin as substrate after 60 mins by spectrofluorometry method; format: cell-based
Outline: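 Human recombinant purified furin at 2 units/100 µL (0.54 nM), in 100 mM HEPES pH 7.5, 1 mM CaCl2, 1 mM β-mercaptoethanol, 1.8 mg/mL BSA. His-containing peptides run instead in 20 mM BisTris pH 6.5 with the same additives. Substrate 100 µM, KM 5.04 µM. Inhibitor 1 nM to 10 µM; 60 min at 37°C. Fluorescence ex 370 / em 460 nm. Ki by Morrison equation; triplicate experiments, mean ± SD.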

[3] = species on record: Homo sapiens; assay: Selectivity index, ratio of Ki for recombinant human furin expressed in drosophila S2 cells to Ki for recombinant human PACE4 expressed in drosophila S2 cells; format: cell-based
Outline: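 Ratio Ki(furin)/Ki(PACE4). […] PACE4 buffer was BisTris pH 6.5; furin buffer was HEPES pH 7.5, or BisTris pH 6.5 for His peptides. Ki fitted by Morrison equation from three independent experiments.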

[4] = tested on: DU-145; assay: Antiproliferative activity against human DU145 cells assessed as reduction in metabolic activity at 25 to 100 uM after 72 hrs by MTT assay; format: functional, cell-based
Outline: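 First-pass MTT screen of each library peptide on DU145 cells (RPMI 1640, 5% FBS, 1500 cells/well, poly-L-lysine plates). Peptides added 24 h after seeding at 25, 50 and 100 µM in fresh serum medium for 72 h. MTT 1 mg/mL for 4 h; 2-propanol HCl solubilisation. Activity normalised to water vehicle. Mean ± SEM of at least two independent experiments.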

Furin, sequence (P09958 whole entry): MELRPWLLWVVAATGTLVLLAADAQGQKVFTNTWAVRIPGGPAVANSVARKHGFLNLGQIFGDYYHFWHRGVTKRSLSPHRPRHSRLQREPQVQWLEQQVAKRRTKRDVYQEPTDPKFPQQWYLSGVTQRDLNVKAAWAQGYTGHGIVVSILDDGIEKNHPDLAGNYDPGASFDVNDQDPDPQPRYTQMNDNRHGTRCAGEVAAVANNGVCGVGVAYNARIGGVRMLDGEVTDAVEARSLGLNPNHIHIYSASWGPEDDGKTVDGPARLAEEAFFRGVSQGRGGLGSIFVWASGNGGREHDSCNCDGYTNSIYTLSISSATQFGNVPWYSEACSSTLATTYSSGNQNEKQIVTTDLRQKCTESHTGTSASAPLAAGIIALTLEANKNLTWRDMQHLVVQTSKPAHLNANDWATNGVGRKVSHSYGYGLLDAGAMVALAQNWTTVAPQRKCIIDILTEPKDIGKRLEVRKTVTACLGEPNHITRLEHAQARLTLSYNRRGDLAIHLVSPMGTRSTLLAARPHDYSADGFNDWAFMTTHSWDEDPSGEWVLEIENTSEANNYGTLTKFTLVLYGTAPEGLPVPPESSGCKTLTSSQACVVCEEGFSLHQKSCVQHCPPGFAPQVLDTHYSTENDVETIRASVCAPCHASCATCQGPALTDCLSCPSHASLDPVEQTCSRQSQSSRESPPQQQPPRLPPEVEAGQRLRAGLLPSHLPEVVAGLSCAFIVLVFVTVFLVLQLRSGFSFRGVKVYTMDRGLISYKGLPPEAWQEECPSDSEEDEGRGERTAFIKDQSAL

Row | Ki [1] [nM] | Ki [2] [nM] | Structure (SMILES) | Ratio Ki [3] | Activity [4]
1 | 1 | 1.5 | CC(=O)N[C@@H](CC(C)C)C(=O)N1CCC[C@H]1C(=O)N[C@@H](CC(C)C)C(=O)N[C@@H](CC(C)C)C(=O)N[C@@H](CCCNC(=N)N)C(=O)N[C@H](C(=O)N[C@@H](CCCCN)C(=O)NCc1ccc(C(=N)N)cc1)C(C)C (Ac-LPLLRVK-{NH(4-amidinobenzyl)}) | 1.5 | inactive
2 | 140 | 140 | CC(=O)N[C@@H](CC(C)C)C(=O)N[C@@H](CC(C)C)C(=O)N[C@@H](CC(=O)O)C(=O)N[C@@H](CC(C)C)C(=O)N[C@@H](CCCNC(=N)N)C(=O)N[C@H](C(=O)N[C@@H](CCCCN)C(=O)NCc1ccc(C(=N)N)cc1)C(C)C (Ac-LLDLRVK-{NH(4-amidinobenzyl)}) | 1 | inactive
3 | 3 | 2.3 | CC(=O)N[C@@H](CC(C)C)C(=O)N[C@@H](CCC(N)=O)C(=O)N[C@@H](CC(C)C)C(=O)N[C@@H](CC(C)C)C(=O)N[C@@H](CCCNC(=N)N)C(=O)N[C@H](C(=O)N[C@@H](CCCCN)C(=O)NCc1ccc(C(=N)N)cc1)C(C)C (Ac-LQLLRVK-{NH(4-amidinobenzyl)}) | 0.8 | inactive
4 | 2.8 | 8 | CC(=O)N[C@@H](CC(C)C)C(=O)N[C@@H](CC(C)C)C(=O)N[C@@H](CC(C)C)C(=O)N[C@@H](Cc1c[nH]c2ccccc12)C(=O)N[C@@H](CCCNC(=N)N)C(=O)N[C@H](C(=O)N[C@@H](CCCCN)C(=O)NCc1ccc(C(=N)N)cc1)C(C)C (Ac-LLLWRVK-{NH(4-amidinobenzyl)}) | 2.9 | inactive
5 | 3 | 1.1 | CC(=O)N1CCC[C@H]1C(=O)N[C@@H](CC(C)C)C(=O)N[C@@H](CC(C)C)C(=O)N[C@@H](CC(C)C)C(=O)N[C@@H](CCCNC(=N)N)C(=O)N[C@H](C(=O)N[C@@H](CCCCN)C(=O)NCc1ccc(C(=N)N)cc1)C(C)C (Ac-PLLLRVK-{NH(4-amidinobenzyl)}) | 0.4 | inactive
6 | 4.1 | 5 | CC(=O)N[C@@H](CC(C)C)C(=O)N[C@@H](CC(C)C)C(=O)N[C@@H](CCC(N)=O)C(=O)N[C@@H](CC(C)C)C(=O)N[C@@H](CCCNC(=N)N)C(=O)N[C@H](C(=O)N[C@@H](CCCCN)C(=O)NCc1ccc(C(=N)N)cc1)C(C)C (Ac-LLQLRVK-{NH(4-amidinobenzyl)}) | 1.2 | inactive
7 | 44 | 36 | CC(=O)N[C@@H](CC(C)C)C(=O)N[C@@H](CC(C)C)C(=O)N[C@@H](Cc1c[nH]c2ccccc12)C(=O)N[C@@H](CC(C)C)C(=O)N[C@@H](CCCNC(=N)N)C(=O)N[C@H](C(=O)N[C@@H](CCCCN)C(=O)NCc1ccc(C(=N)N)cc1)C(C)C (Ac-LLWLRVK-{NH(4-amidinobenzyl)}) | 0.8 | inactive
8 | 400 | 260 | CC(=O)N[C@@H](CC(C)C)C(=O)N[C@@H](CC(C)C)C(=O)N[C@@H](CC(C)C)C(=O)N[C@@H](CC(=O)O)C(=O)N[C@@H](CCCNC(=N)N)C(=O)N[C@H](C(=O)N[C@@H](CCCCN)C(=O)NCc1ccc(C(=N)N)cc1)C(C)C (Ac-LLLDRVK-{NH(4-amidinobenzyl)}) | 0.6 | inactive
9 | 0.9 | 0.5 | CC(=O)N[C@@H](CC(C)C)C(=O)N[C@@H](CC(C)C)C(=O)N[C@@H](CCCNC(=N)N)C(=O)N[C@@H](CC(C)C)C(=O)N[C@@H](CCCNC(=N)N)C(=O)N[C@H](C(=O)N[C@@H](CCCCN)C(=O)NCc1ccc(C(=N)N)cc1)C(C)C (Ac-LLRLRVK-{NH(4-amidinobenzyl)}) | 0.6 | inactive
10 | 0.4 | 0.5 | CC(=O)N[C@@H](CC(C)C)C(=O)N[C@@H](CCCNC(=N)N)C(=O)N[C@@H](CC(C)C)C(=O)N[C@@H](CC(C)C)C(=O)N[C@@H](CCCNC(=N)N)C(=O)N[C@H](C(=O)N[C@@H](CCCCN)C(=O)NCc1ccc(C(=N)N)cc1)C(C)C (Ac-LRLLRVK-{NH(4-amidinobenzyl)}) | 1.3 | inactive
11 | 30 | 11 | CC(=O)N[C@@H](CC(C)C)C(=O)N[C@@H](CC(C)C)C(=O)N[C@@H](C)C(=O)N[C@@H](CC(C)C)C(=O)N[C@@H](CCCNC(=N)N)C(=O)N[C@H](C(=O)N[C@@H](CCCCN)C(=O)NCc1ccc(C(=N)N)cc1)C(C)C (Ac-LLALRVK-{NH(4-amidinobenzyl)}) | 0.4 | inactive
12 | 80 | 50 | CC(=O)N[C@@H](CC(C)C)C(=O)N[C@@H](CC(=O)O)C(=O)N[C@@H](CC(C)C)C(=O)N[C@@H](CC(C)C)C(=O)N[C@@H](CCCNC(=N)N)C(=O)N[C@H](C(=O)N[C@@H](CCCCN)C(=O)NCc1ccc(C(=N)N)cc1)C(C)C (Ac-LDLLRVK-{NH(4-amidinobenzyl)}) | 0.6 | inactive
13 | 3 | 4.7 | CC(=O)N[C@@H](CC(C)C)C(=O)N[C@@H](Cc1cnc[nH]1)C(=O)N[C@@H](CC(C)C)C(=O)N[C@@H](CC(C)C)C(=O)N[C@@H](CCCNC(=N)N)C(=O)N[C@H](C(=O)N[C@@H](CCCCN)C(=O)NCc1ccc(C(=N)N)cc1)C(C)C (Ac-LHLLRVK-{NH(4-amidinobenzyl)}) | 1.6 | inactive
14 | 3 | 3 | CC(=O)NCC(=O)N[C@@H](CC(C)C)C(=O)N[C@@H](CC(C)C)C(=O)N[C@@H](CC(C)C)C(=O)N[C@@H](CCCNC(=N)N)C(=O)N[C@H](C(=O)N[C@@H](CCCCN)C(=O)NCc1ccc(C(=N)N)cc1)C(C)C (Ac-GLLLRVK-{NH(4-amidinobenzyl)}) | 1 | inactive
15 | 4 | 1.4 | CC(=O)N[C@@H](CC(C)C)C(=O)N[C@@H](CC(C)C)C(=O)N1CCC[C@H]1C(=O)N[C@@H](CC(C)C)C(=O)N[C@@H](CCCNC(=N)N)C(=O)N[C@H](C(=O)N[C@@H](CCCCN)C(=O)NCc1ccc(C(=N)N)cc1)C(C)C (Ac-LLPLRVK-{NH(4-amidinobenzyl)}) | 0.4 | inactive
16 | 28 | 18 | CSCC[C@H](NC(=O)[C@H](CC(C)C)NC(=O)[C@H](CC(C)C)NC(C)=O)C(=O)N[C@@H](CC(C)C)C(=O)N[C@@H](CCCNC(=N)N)C(=O)N[C@H](C(=O)N[C@@H](CCCCN)C(=O)NCc1ccc(C(=N)N)cc1)C(C)C (Ac-LLMLRVK-{NH(4-amidinobenzyl)}) | 0.6 | inactive
17 | 6 | 6 | CSCC[C@H](NC(C)=O)C(=O)N[C@@H](CC(C)C)C(=O)N[C@@H](CC(C)C)C(=O)N[C@@H](CC(C)C)C(=O)N[C@@H](CCCNC(=N)N)C(=O)N[C@H](C(=O)N[C@@H](CCCCN)C(=O)NCc1ccc(C(=N)N)cc1)C(C)C (Ac-MLLLRVK-{NH(4-amidinobenzyl)}) | 1 | inactive

Reference: ChEMBL document CHEMBL4049407, “Positional Scanning Identifies the Molecular Determinants of a High Affinity Multi-Leucine Inhibitor for Furin and PACE4” (J Med Chem, 2017)
